From ChEMBL document CHEMBL1123986, “Oral absorption of cephalosporin antibiotics. 2. Expanded structure-activity relationships of 7-(arylacetamido)-3-substituted cephalosporins” (1988)
Converted amounts (≈) assume the structure as drawn.

Legend:
[1] = Ratio of ED50 value evaluated in Streptococcus pyogenes by po to sc administration; type: functional
Summary of the method: (§1)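 Oral/subcutaneous effective-dose ratio. Both routes were dosed in random-sex ICR mice of 19–21 g at 1 and 5 h after an intraperitoneal challenge of 50–500 LD50 from a frozen organism pool. Each route used five 2-fold dilution levels with eight mice per level, and the po value was divided by the sc value.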

[2] = system: Salmonella typhi; test: Minimum inhibitory concentration against Salmonella typhi; type: functional, Salmonella enterica subsp. enterica serovar Typhi; conditions: Salmonella enterica
[3] = system: Streptococcus pneumoniae; test: Minimum inhibitory concentration against Streptococcus pneumoniae; type: functional
Summary of the method: (§2)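 Agar dilution MIC in μg/mL. […] Organisms not run are marked not tested.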

[4] = system: Streptococcus pneumoniae; test: Efficacy against mouse infections caused by S. Pneumoniae measured as Minimum inhibitory concentration
[5] = Ratio of ED50 value evaluated in Streptococcus pneumoniae by po to sc administration; type: functional; summary of the method: as §1
[6] = Ratio of ED50 value evaluated in Staphylococcus aureus by po to sc administration; type: functional; summary of the method: as §1
[7] = system: Haemophilus influenzae; test: (§3) Minimum inhibitory concentration against Haemophilus influenzae; type: functional; summary of the method: as §2
[8] = system: Mus musculus; test: (§4) Effective dose administered orally (po) to 19-21-g random sex ICR mice at 1 hr and 5 hr intervals after intraperitoneal Staphylococcus aureus; type: functional
Summary of the method: (§5)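 Mouse protection: random-sex ICR mice, 19–21 g, challenged intraperitoneally from a frozen organism pool giving 50–500 LD50 per challenge dose. Drug given sc or po at 1 and 5 h post-infection. Five 2-fold dilution levels per compound, eight mice per dilution.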

[9] = system: Klebsiella aerogenes; test: Minimum inhibitory concentration against Enterobacter aerogenes; type: functional; summary of the method: as §2
[10] = system: Haemophilus influenzae; test: as §3; type: functional; summary of the method: as §2; remark: listed apart in the source
[11] = system: Mus musculus; test: (§6) Effective dose administered orally (po) to 19-21-g random sex ICR mice at 1 hr and 5 hr intervals after intraperitoneal administration of Streptococcus pneumoniae; type: functional; summary of the method: as §5
[12] = system: Escherichia coli; test: Minimum inhibitory concentration against Escherichia coli; type: functional; summary of the method: as §2
[13] = system: Mus musculus; test: (§7) Effective dose administered subcutaneously (sc) to 19-21-g random sex ICR mice at 1 hr and 5 hr intervals after intraperitoneal administration of Staphylococcus aureus; type: functional; summary of the method: as §5
[14] = system: Klebsiella pneumoniae; test: Minimum inhibitory concentration against Klebsiella pneumoniae; type: functional; summary of the method: as §2
[15] = system: Staphylococcus aureus; test: Efficacy against mouse infections caused by Staphylococcus aureus measured as Minimum inhibitory concentration
[16] = system: Streptococcus pyogenes; test: Minimum inhibitory concentration against Streptococcus pyogenes; type: functional; summary of the method: as §2
[17] = system: Streptococcus pyogenes; test: Efficacy against mouse infections caused by Streptococcus pyogenes measured as Minimum inhibitory concentration
[18] = system: Staphylococcus aureus; test: Minimum inhibitory concentration against Staphylococcus aureus; type: functional; summary of the method: as §2
[19] = system: Mus musculus; test: (§8) Effective dose administered subcutaneously (sc) to 19-21-g random sex ICR mice at 1 hr and 5 hr intervals after intraperitoneal administration of Streptococcus pneumoniae; type: functional; summary of the method: as §5
[20] = system: Mus musculus; test: (§9) Effective dose administered orally (po) to 19-21-g random sex ICR mice at 1 hr and 5 hr intervals after intraperitoneal Streptococcus pyogenes; type: functional; summary of the method: as §5
[21] = system: Mus musculus; test: (§10) Effective dose administered subcutaneously (sc) to 19-21-g random sex ICR mice at 1 hr and 5 hr intervals after intraperitoneal administration of Streptococcus pyogenes; type: functional; summary of the method: as §5
[22] = system: Salmonella typhi; test: Minimum inhibitory concentration by agar dilution method against Salmonella typhi; type: functional, Salmonella enterica subsp. enterica serovar Typhi; conditions: Salmonella enterica
[23] = system: Staphylococcus aureus; test: as §4; type: functional; summary of the method: as §5
[24] = system: Streptococcus pyogenes; test: Efficacy against mouse infections caused by Streptococcus pyogenes measured as Minimum inhibitory concentration; type: functional
[25] = system: Streptococcus pneumoniae; test: as §6; type: functional; summary of the method: as §5
[26] = system: Staphylococcus aureus; test: as §7; type: functional; summary of the method: as §5
[27] = system: Haemophilus influenzae; test: Minimum inhibitory concentration by agar dilution method against Haemophilus influenzae (beta lactamase(-)); type: functional; summary of the method: as §2
[28] = system: Streptococcus pneumoniae; test: Efficacy against mouse infections caused by S. Pneumoniae measured as Minimum inhibitory concentration; type: functional
[29] = system: Streptococcus pneumoniae; test: as §8; type: functional; summary of the method: as §5
[30] = system: Streptococcus pyogenes; test: as §9; type: functional; summary of the method: as §5
[31] = system: Klebsiella pneumoniae; test: Minimum inhibitory concentration by agar dilution method against Klebsiella pneumoniae; type: functional; summary of the method: as §2
[32] = system: Staphylococcus aureus; test: Efficacy against mouse infections caused by Staphylococcus aureus measured as Minimum inhibitory concentration; type: functional
[33] = system: Streptococcus pyogenes; test: as §10; type: functional; summary of the method: as §5
[34] = system: Haemophilus influenzae; test: Minimum inhibitory concentration by agar dilution method against Haemophilus influenzae (beta lactamase(-); type: functional; summary of the method: as §2
[35] = system: Haemophilus influenzae; test: Minimum inhibitory concentration by agar dilution method against (beta lactamase(+); type: functional; summary of the method: as §2
[36] = system: Mus musculus; test: Effective dose administered orally (po) to 19-21-g random sex ICR mice at 1 hr and 5 hr intervals after intraperitoneal Streptococcus pneumoniae; type: functional; summary of the method: as §5

| Structure (SMILES) | Ratio [1] | MIC [2] | MIC [3] | MIC [4] | Ratio [6] | MIC [7] | ED50 [8] | MIC [9] | MIC [10] | ED50 [11] | MIC [12] | ED50 [13] | MIC [14] | MIC [15] | MIC [16] | MIC [17] | MIC [18] | ED50 [19] | ED50 [20] | ED50 [21] | other results |
| --- | --- | --- | --- | --- | --- | --- | --- | --- | --- | --- | --- | --- | --- | --- | --- | --- | --- | --- | --- | --- | --- |
| Nc1nc(CC(=O)N[C@@H]2C(=O)N3C(C(=O)O)=C(Cl)CS[C@H]23)cs1 | 0.7 | 0.25 µg/mL (≈ 0.667 µM) | 0.25 µg/mL (≈ 0.667 µM) | 0.5 µg/mL (≈ 1.33 µM) | 4.5 |  |  |  |  |  |  |  |  |  |  |  |  |  |  |  | Ratio [5]: 1.4 |
| O=C(Cc1csc2ccccc12)N[C@@H]1C(=O)N2C(C(=O)O)=C(Cl)CS[C@H]12 | 1.4 | 128 µg/mL (≈ 313 µM) |  |  | 2.4 |  |  |  |  |  |  |  |  |  |  |  |  |  |  |  | Ratio [5]: 2.4 |
| O=C(Cc1csc2ccccc12)N[C@@H]1C(=O)N2C(C(=O)O)=CCS[C@H]12 |  | > 128 µg/mL | 0.25 µg/mL (≈ 0.668 µM) | 0.25 µg/mL (≈ 0.668 µM) | 3.6 | 0.5 µg/mL (≈ 1.34 µM) | 2.9 2mg kg-1 | > 128 µg/mL | 4 µg/mL (≈ 10.7 µM) | >10 2mg kg-1 | 64 µg/mL (≈ 171 µM) | 0.8 2mg kg-1 | > 128 µg/mL | 0.25 µg/mL (≈ 0.668 µM) | 0.06 µg/mL (≈ 0.16 µM) | 0.06 µg/mL (≈ 0.16 µM) | 0.25 µg/mL (≈ 0.668 µM) | >10 2mg kg-1 | >10 2mg kg-1 | 8.2 2mg kg-1 |  |
| O=C(CSc1cc(Cl)ccc1Cl)N[C@@H]1C(=O)N2C(C(=O)O)=C(Cl)CS[C@H]12 | 2.6 |  | < 0.008 µg/mL | 0.015 µg/mL (≈ 0.0331 µM) | 5.9 | 1 µg/mL (≈ 2.2 µM) | 7.7 mg/kg | > 128 µg/mL | 1 µg/mL (≈ 2.2 µM) | > 25 mg/kg | 32 µg/mL (≈ 70.5 µM) | 1.3 mg/kg | 32 µg/mL (≈ 70.5 µM) | 0.03 µg/mL (≈ 0.0661 µM) | < 0.008 µg/mL | 0.125 µg/mL (≈ 0.275 µM) | 0.03 µg/mL (≈ 0.0661 µM) | 6.3 mg/kg | 7.2 mg/kg | 2.8 mg/kg | MIC [22]: 64 µg/mL (≈ 141 µM) |
| COC1=C(C(=O)O)N2C(=O)[C@@H](NC(=O)Cc3csc4ccccc34)[C@H]2SC1 |  | > 128 µg/mL | 0.5 µg/mL (≈ 1.24 µM) |  | 2 | 0.5 µg/mL (≈ 1.24 µM) |  | > 128 µg/mL |  |  | > 128 µg/mL |  |  |  | 0.25 µg/mL (≈ 0.618 µM) |  | 0.25 µg/mL (≈ 0.618 µM) |  |  |  | ED50 [23]: 2.8 mg/kg; MIC [24]: 0.25 µg/mL (≈ 0.618 µM); ED50 [25]: > 10 mg/kg; ED50 [26]: 1.4 mg/kg; MIC [27]: 8 µg/mL (≈ 19.8 µM); MIC [28]: 0.5 µg/mL (≈ 1.24 µM); ED50 [29]: > 10 mg/kg; ED50 [30]: > 10 mg/kg; MIC [31]: > 128 µg/mL; MIC [32]: 0.5 µg/mL (≈ 1.24 µM); ED50 [33]: > 10 mg/kg |
| C=CC1=C(C(=O)O)N2C(=O)[C@@H](NC(=O)Cc3csc4ccccc34)[C@H]2SC1 | 4.2 | > 128 µg/mL | 0.06 µg/mL (≈ 0.15 µM) | 0.03 µg/mL (≈ 0.0749 µM) | 4.1 | 4 µg/mL (≈ 9.99 µM) | 3.12 2mg kg-1 | > 128 µg/mL | 4 µg/mL (≈ 9.99 µM) | >16 2mg kg-1 | > 128 µg/mL | 0.76 2mg kg-1 | > 128 µg/mL | 0.125 µg/mL (≈ 0.312 µM) | 0.015 µg/mL (≈ 0.0375 µM) | 0.03 µg/mL (≈ 0.0749 µM) | 0.125 µg/mL (≈ 0.312 µM) | 8.4 2mg kg-1 | 14.7 2mg kg-1 | 3.54 2mg kg-1 |  |
| Nc1nc2cc(CC(=O)N[C@@H]3C(=O)N4C(C(=O)O)=C(Cl)CS[C@H]34)ccc2s1 | 11 | 64 µg/mL (≈ 151 µM) | 0.06 µg/mL (≈ 0.141 µM) | 0.06 µg/mL (≈ 0.141 µM) |  | 0.5 µg/mL (≈ 1.18 µM) | > 10 mg/kg | > 128 µg/mL | 0.5 µg/mL (≈ 1.18 µM) | > 10 mg/kg | 64 µg/mL (≈ 151 µM) | 3.54 mg/kg | 64 µg/mL (≈ 151 µM) | 0.25 µg/mL (≈ 0.588 µM) | 0.06 µg/mL (≈ 0.141 µM) | 0.03 µg/mL (≈ 0.0706 µM) | 0.25 µg/mL (≈ 0.588 µM) | 2.3 mg/kg | 10 mg/kg | 0.9 mg/kg |  |
| Nc1nc(CC(=O)N[C@@H]2C(=O)N3C(C(=O)O)=C(Cl)CS[C@H]23)c(-c2ccccc2)s1 |  | > 128 µg/mL | 0.03 µg/mL (≈ 0.0665 µM) |  |  |  |  | > 128 µg/mL |  |  | > 128 µg/mL |  | > 128 µg/mL |  | 0.03 µg/mL (≈ 0.0665 µM) |  | 0.03 µg/mL (≈ 0.0665 µM) |  |  |  | MIC [34]: 16 µg/mL (≈ 35.5 µM); MIC [35]: 16 µg/mL (≈ 35.5 µM) |
| CC1(C)S[C@@H]2[C@H](NC(=O)COc3ccccc3)C(=O)N2[C@H]1C(=O)O [PENICILLIN V] | 3.9 |  |  |  | 11 |  | 0.46 mg/kg |  |  |  |  |  |  |  |  |  |  |  |  |  | ED50 [36]: 2.3 mg/kg; Ratio [5]: 1.1 |
